According to the M2OR odorant receptor database:

What was measured:
Conditions in all cases: stereoisomer not certain
OR8H1 (Homo sapiens) = OR8H1 (Homo sapiens) (UniProt Q8NGG4)
Method in brief: (§1)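 Each receptor–molecule pair is labelled responsive or non-responsive (inactive) according to whether the original authors judged the measured signal statistically different from baseline. The data were taken from the main text and supplementary material of published papers and checked for typos and inconsistencies. Assay methods differed by source, with transient luciferase assays in mammalian cell lines being common.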

OR8H2 (Homo sapiens) = OR8H2 (Homo sapiens) (UniProt Q8N162)
Method in brief: as §1

OR8H2 H120Y Y169C V284M = test system: OR8H2 H120Y Y169C V284M
Method in brief: as §1

OR8H3 (Homo sapiens) = OR8H3 (Homo sapiens) (UniProt Q8N146)
Method in brief: as §1

OR8H3 = test system: OR8H3
Method in brief: as §1

OR8I2 (Homo sapiens) = OR8I2 (Homo sapiens) (UniProt Q8N0Y5)
Method in brief: as §1

OR8J1 (Homo sapiens) = OR8J1 (Homo sapiens) (UniProt Q8NGP2)
Method in brief: as §1

OR8J1 = test system: OR8J1
Method in brief: as §1

OR8J3 (Homo sapiens) = OR8J3 (Homo sapiens) (UniProt Q8NGG0)
Method in brief: as §1

OR8J3 E4V = test system: OR8J3 E4V
Method in brief: as §1

OR8K1 (Homo sapiens) = OR8K1 (Homo sapiens) (UniProt Q8NGG5)
Method in brief: as §1

OR8K3 (Homo sapiens) = OR8K3 (Homo sapiens) (UniProt Q8NH51)
Method in brief: as §1

OR8K5 (Homo sapiens) = OR8K5 (Homo sapiens) (UniProt Q8NH50)
Method in brief: as §1

OR8S1 (Homo sapiens) = OR8S1 (Homo sapiens) (UniProt Q8NH09)
Method in brief: as §1

OR8U1 (Homo sapiens) = OR8U1 (Homo sapiens) (UniProt Q8NH10)
Method in brief: as §1

OR8U3 (Homo sapiens) = OR8U3 (Homo sapiens) (UniProt Q8NH85)
Method in brief: as §1

OR8U8 [1] = test system: OR8U8
Method in brief: as §1

OR8U8 [2] = test system: OR8U8; remark: listed apart in the source
Method in brief: as §1
Target sequence in this assay (as listed by the source): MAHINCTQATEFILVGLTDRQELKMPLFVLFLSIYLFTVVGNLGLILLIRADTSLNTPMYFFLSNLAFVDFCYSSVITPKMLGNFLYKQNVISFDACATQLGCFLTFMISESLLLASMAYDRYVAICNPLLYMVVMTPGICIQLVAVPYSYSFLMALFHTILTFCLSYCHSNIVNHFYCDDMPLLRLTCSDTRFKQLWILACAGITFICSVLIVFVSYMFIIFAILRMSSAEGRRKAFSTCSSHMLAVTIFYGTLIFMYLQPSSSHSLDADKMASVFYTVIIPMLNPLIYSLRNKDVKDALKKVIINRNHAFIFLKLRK

OR8J2 (Homo sapiens) = OR8J2 (Homo sapiens) (UniProt Q8NGG1)
Method in brief: as §1

OR8U8 (Homo sapiens) = OR8U8 (Homo sapiens) (UniProt P0C7N1)
Method in brief: as §1

Measured: odorant receptor agonist call;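 note: active if original authors judged signal statistically different from baseline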

Chain of OR8H2 (Homo sapiens) (Q8N162 whole entry): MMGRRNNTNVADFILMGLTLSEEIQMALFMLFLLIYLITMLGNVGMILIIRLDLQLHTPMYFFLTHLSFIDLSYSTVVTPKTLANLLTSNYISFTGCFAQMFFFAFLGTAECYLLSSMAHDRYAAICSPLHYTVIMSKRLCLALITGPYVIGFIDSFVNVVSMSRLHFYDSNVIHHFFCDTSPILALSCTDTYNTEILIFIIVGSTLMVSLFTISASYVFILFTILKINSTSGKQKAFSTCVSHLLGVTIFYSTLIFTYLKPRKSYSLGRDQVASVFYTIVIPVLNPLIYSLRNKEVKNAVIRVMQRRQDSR
Chain of OR8S1 (Homo sapiens) (Q8NH09 whole entry): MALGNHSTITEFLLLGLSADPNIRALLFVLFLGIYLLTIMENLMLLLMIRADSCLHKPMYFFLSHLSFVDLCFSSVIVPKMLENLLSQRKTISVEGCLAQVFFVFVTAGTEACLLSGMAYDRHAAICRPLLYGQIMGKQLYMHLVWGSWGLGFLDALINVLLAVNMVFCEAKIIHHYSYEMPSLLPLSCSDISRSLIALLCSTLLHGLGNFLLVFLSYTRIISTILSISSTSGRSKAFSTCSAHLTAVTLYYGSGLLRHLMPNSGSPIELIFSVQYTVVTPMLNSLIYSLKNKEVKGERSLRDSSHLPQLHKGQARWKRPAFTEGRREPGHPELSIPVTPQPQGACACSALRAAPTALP
Chain of OR8J1 (Homo sapiens) (Q8NGP2 whole entry): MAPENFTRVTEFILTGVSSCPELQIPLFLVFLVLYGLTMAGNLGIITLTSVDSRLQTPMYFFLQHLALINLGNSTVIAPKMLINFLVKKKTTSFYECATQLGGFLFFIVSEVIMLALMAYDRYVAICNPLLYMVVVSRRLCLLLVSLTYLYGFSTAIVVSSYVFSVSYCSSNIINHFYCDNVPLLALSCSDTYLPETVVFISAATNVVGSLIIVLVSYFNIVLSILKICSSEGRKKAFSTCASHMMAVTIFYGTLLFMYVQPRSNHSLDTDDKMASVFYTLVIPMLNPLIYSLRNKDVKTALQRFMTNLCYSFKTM
Chain of OR8I2 (Homo sapiens) (Q8N0Y5 whole entry): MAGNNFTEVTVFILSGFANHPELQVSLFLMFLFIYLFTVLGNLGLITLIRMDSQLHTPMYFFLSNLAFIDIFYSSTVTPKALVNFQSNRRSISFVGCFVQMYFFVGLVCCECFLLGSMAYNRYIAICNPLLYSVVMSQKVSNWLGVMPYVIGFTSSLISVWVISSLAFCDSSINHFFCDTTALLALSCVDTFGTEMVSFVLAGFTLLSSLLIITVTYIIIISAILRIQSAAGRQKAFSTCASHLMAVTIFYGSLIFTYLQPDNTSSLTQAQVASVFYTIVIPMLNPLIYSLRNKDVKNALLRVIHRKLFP
Chain of OR8H1 (Homo sapiens) (Q8NGG4 whole entry): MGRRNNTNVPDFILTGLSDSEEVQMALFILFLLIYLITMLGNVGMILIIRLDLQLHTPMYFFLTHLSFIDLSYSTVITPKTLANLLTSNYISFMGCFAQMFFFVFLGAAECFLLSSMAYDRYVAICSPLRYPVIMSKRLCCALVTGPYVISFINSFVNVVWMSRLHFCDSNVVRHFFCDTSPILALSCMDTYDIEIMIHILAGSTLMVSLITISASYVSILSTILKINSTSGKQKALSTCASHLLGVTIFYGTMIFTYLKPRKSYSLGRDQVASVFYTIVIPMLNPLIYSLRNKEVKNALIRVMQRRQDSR
Chain of OR8J3 (Homo sapiens) (Q8NGG0 whole entry): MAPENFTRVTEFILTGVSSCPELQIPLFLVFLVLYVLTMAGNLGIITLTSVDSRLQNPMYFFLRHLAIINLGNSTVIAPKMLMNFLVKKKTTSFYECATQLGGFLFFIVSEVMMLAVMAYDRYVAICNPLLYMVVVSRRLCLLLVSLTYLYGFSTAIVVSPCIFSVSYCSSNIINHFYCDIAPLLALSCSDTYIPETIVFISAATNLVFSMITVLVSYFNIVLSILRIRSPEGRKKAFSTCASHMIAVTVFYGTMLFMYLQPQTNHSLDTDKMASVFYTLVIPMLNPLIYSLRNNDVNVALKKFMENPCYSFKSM
Chain of OR8U1 (Homo sapiens) (Q8NH10 whole entry): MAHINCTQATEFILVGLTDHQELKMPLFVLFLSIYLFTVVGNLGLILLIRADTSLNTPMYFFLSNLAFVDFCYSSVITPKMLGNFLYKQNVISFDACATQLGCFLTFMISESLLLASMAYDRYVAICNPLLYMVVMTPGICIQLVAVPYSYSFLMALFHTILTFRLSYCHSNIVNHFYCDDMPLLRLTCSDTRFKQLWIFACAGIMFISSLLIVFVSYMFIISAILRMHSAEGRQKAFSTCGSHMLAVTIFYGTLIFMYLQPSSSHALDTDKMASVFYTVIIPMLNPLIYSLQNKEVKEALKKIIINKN
Chain of OR8K5 (Homo sapiens) (Q8NH50 whole entry): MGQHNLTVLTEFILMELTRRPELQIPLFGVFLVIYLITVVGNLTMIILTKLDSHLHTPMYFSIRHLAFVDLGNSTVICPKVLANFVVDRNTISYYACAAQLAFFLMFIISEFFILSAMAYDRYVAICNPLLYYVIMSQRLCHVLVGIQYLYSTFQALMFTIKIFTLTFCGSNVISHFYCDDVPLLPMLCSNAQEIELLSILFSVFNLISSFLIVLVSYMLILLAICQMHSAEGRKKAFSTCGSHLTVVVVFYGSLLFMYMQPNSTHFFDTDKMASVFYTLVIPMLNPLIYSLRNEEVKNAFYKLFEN
Chain of OR8U3 (Homo sapiens) (Q8NH85 whole entry): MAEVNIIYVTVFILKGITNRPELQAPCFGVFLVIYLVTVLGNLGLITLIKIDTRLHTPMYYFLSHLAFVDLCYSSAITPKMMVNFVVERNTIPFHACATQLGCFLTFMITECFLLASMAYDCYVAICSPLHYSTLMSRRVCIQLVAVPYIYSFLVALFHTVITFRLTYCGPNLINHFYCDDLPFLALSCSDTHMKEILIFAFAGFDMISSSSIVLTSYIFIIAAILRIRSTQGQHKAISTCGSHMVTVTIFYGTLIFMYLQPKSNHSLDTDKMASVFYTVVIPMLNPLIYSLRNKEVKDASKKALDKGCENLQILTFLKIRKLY
Chain of OR8K3 (Homo sapiens) (Q8NH51 whole entry): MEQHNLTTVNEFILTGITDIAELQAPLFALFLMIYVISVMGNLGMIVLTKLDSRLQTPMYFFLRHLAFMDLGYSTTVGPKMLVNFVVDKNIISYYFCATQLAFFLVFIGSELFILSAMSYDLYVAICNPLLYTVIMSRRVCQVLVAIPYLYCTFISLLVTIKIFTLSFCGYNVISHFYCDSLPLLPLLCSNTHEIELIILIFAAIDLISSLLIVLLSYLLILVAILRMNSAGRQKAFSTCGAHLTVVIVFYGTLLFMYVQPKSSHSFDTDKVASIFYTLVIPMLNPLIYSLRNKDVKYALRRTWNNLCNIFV
Chain of OR8H3 (Homo sapiens) (Q8N146 whole entry): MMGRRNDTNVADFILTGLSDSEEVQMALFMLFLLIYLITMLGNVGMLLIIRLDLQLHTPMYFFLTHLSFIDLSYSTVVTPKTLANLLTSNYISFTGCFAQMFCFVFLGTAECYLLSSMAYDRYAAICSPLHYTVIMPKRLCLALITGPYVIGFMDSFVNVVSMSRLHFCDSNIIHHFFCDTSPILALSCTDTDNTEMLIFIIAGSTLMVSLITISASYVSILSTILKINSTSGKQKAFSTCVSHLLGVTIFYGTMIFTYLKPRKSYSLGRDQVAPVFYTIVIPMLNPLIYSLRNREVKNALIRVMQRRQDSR
Chain of OR8K1 (Homo sapiens) (Q8NGG5 whole entry): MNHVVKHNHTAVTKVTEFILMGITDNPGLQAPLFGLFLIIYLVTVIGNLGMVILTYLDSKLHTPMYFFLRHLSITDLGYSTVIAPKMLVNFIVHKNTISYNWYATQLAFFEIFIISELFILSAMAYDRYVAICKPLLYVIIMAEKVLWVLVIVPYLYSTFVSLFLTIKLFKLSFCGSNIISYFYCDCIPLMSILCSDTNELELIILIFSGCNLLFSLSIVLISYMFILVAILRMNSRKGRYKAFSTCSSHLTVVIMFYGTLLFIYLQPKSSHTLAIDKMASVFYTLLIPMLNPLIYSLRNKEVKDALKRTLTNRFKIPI
Chain of OR8J1 (as listed by the source): as the sequence (Q8NGP2 whole entry) above, with Y120C counted along it
Chain of OR8H3 (as listed by the source): as the sequence (Q8N146 whole entry) above, with P137S counted along it

C=CCOC(=O)Cc1ccccc1
not listed: OR8J2 (Homo sapiens) | OR8U8 (Homo sapiens)
inactive: all other assays above

Cc1c([N+](=O)[O-])c(C)c([N+](=O)[O-])c(C(C)(C)C)c1[N+](=O)[O-]
not listed: OR8H2 H120Y Y169C V284M | OR8H3 | OR8J1 | OR8J3 E4V | OR8U8 [1] | OR8U8 [2]
inactive: all other assays above
